Experimental data reported in PMC11393732 (RSC Medicinal Chemistry, 2024).

How the values were obtained:
SW480 cells = experiment: Clonogenic assay SW480; format: cell-based, human; conditions: SW480, 2 weeks
Procedure, shortened: (§1)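 Cells kept in DMEM with 10% FBS and 1% pen–strep, seeded at 500 cells/well and dosed with test compound once attached. Medium refreshed every 3 days for 2 weeks. Colonies stained with 0.5% crystal violet and photographed. ED50 obtained by image analysis.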

HCP-1 cells = experiment: Clonogenic assay HCP-1; format: cell-based, human; conditions: HCP-1, 2 weeks
Procedure, shortened: as §1

O=C1CCC(N2C(=O)c3cccc(NCCOCCOCCOCCOCCNC(=O)c4ccc(O)c5ncccc45)c3C2=O)C(=O)N1 (centres unmarked) [Compound 4, N-(14-((2-(2,6-Dioxopiperidin-3-yl)-1,3-dioxoisoindolin-4-yl)amino)-3,6,9,12-tetraoxatetradecyl)-8-hydroxyquinoline-5-carboxamide]
colony formation (SW480 cells): potently inhibited the colony formation
colony formation (HCP-1 cells): potently inhibited the colony formation
